In ChEMBL document CHEMBL1141320, “Antioxidant flavonoid glycosides from aerial parts of the fern Abacopteris penangiana” (J Nat Prod, 2007):
Calls of active or inactive are those of the source. No cut-off for these calls is given here.

Test: Antioxidant activity assessed as ABTS radical scavenging activity after 15 mins by TEAC assay
Format: functional
How it was run: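 ABTS (7 mM in water) oxidized with potassium persulfate (2.45 mM final), kept dark at room temperature 16 h, diluted with water to A734 0.700 ± 0.003. Sample added to diluted ABTS•+ (0–20 µM final); A734 decrease read after 15 min. Triplicate, with solvent blanks. Percent inhibition plotted against concentration alongside Trolox standard; TEAC = Trolox concentration matching antioxidant potential of 1 mM sample.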

SMILES	Activity
COc1ccc([C@@H]2C[C@H]3O[C@H]4[C@H](Oc5c(C)c(O[C@@H]6O[C@H](CO)[C@@H](O)[C@H](O)[C@H]6O)c(C)c(c53)O2)O[C@H](CO)[C@@H](O)[C@@H]4O)cc1	inactive
Cc1c(O[C@@H]2O[C@H](CO)[C@@H](O)[C@H](O)[C@H]2O)c(CO)c(O[C@@H]2O[C@H](CO)[C@@H](O)[C@H](O)[C@H]2O)c2c1O[C@H](c1ccc(O)cc1)C[C@H]2O	1.17 mM
Cc1c(O)c(C)c2c3c1O[C@@H]1O[C@H](CO)[C@@H](O)[C@H](O)[C@H]1O[C@@H]3C[C@@H](c1ccc(O)cc1)O2	1.32 mM
O=c1c(O[C@@H]2O[C@H](CO)[C@@H](O)[C@H](O)[C@H]2O)c(-c2ccc(O)c(O)c2)oc2cc(O)cc(O)c12	1.91 mM
COc1ccc([C@@H]2C[C@@H](O)c3c(c(C)c(O[C@@H]4O[C@H](CO)[C@@H](O)[C@H](O)[C@H]4O)c(CO)c3O[C@@H]3O[C@H](CO)[C@@H](O)[C@H](O)[C@H]3O)O2)cc1	inactive
COc1ccc([C@@H]2C[C@H]3O[C@H]4[C@H](Oc5c(C)c(O)c(C)c(c53)O2)O[C@H](CO)[C@@H](O)[C@@H]4O)cc1	1.36 mM
COc1ccc([C@@H]2C[C@@H]3O[C@H]4[C@H](Oc5c(C)c(O)c(C)c(c53)O2)O[C@H](CO)[C@@H](O)[C@@H]4O)cc1	1.1 mM
COCc1c(O)c(C)c2c3c1O[C@@H]1O[C@H](CO)[C@@H](O)[C@H](O)[C@H]1O[C@@H]3C[C@@H](c1ccc(OC)cc1)O2	1.03 mM
O=c1c(O[C@@H]2O[C@H](CO)[C@@H](O)[C@H](O)[C@H]2O)c(-c2ccc(O)cc2)oc2cc(O)cc(O)c12	1.46 mM
COCc1c(O)c(C)c2c3c1O[C@@H]1O[C@H](CO)[C@@H](O)[C@H](O)[C@H]1O[C@@H]3C[C@@H](c1ccc(O)cc1)O2	1.51 mM
Cc1c(O)c(C)c2c3c1O[C@@H]1O[C@H](CO)[C@@H](O)[C@H](O)[C@H]1O[C@H]3C[C@@H](c1ccc(O)cc1)O2	1.44 mM
O=c1c(O)c(-c2ccc(O)c(O)c2)oc2cc(O)cc(O)c12	3.74 mM
COc1ccc([C@@H]2C[C@@H](O)c3c(O[C@@H]4O[C@H](CO)[C@@H](O)[C@H](O)[C@H]4O)c(C)c(O[C@@H]4O[C@H](CO)[C@@H](O)[C@H](O)[C@H]4O)c(C)c3O2)cc1	inactive
